Assay results pooled from the literature.
Target: Serine/threonine-protein kinase 17B (STK17B, Homo sapiens, UniProt O94768)
Sequence (O94768 1-372, as in one of the studies): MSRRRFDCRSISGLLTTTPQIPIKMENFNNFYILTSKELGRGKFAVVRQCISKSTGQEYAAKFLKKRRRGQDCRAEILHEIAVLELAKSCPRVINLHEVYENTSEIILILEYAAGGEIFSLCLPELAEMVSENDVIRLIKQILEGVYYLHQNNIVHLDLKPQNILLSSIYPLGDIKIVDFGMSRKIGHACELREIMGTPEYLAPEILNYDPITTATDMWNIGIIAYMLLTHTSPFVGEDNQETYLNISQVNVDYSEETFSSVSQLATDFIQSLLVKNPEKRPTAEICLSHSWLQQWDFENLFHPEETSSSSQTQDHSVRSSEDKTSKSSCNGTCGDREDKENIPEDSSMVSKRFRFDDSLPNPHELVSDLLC

| Structure (SMILES) | observed | method | concentration | remaining binding [%] |
| --- | --- | --- | --- | --- |
| COc1cnc(Nc2cccc(S(N)(=O)=O)c2)nc1N1CCN(c2ccccc2)CC1 | binding | competition with immobilised ligand | 1 µM | 99 |
| C[C@@H]1CN(c2cc(-c3nn(C)c4ccc(OC5(C)CC5)cc34)ncn2)C[C@H](C)O1 | cell-free assay | competition with immobilised ligand | 1 µM | 100 |
| c1cncc(-c2cccc(Nc3nccc(NC4CCCCC4)n3)c2)c1 | binding | competition with immobilised ligand | 10 µM | 77 |
| O=C(c1ccc(Nc2ncc(Cl)c(-c3cc4ccccc4s3)n2)cc1)N1CCC(N2CCCC2)CC1 | binding | competition with immobilised ligand | 1 µM | 0 |
| O=C(Nc1c[nH]nc1C(=O)NC1CCNCC1)c1cc(F)cc(F)c1 | binding | competition with immobilised ligand | 1 µM | 100 |
| CCN1CCN(Cc2ccc(C(=O)Nc3ccc(C)c(Oc4ccc5c(c4)CC(=O)N5)c3)cc2C(F)(F)F)CC1 | binding | competition with immobilised ligand | 1 µM | 100 |
| CS(=O)(=O)c1cc(C2(NC(=O)c3cncc4c3cnn4-c3ccc(F)cc3)CC2)ccn1 | cell-free assay | competition with immobilised ligand | 1 µM | 83 |
| COc1ccnn2ncc(-c3ccnc(N(C)C)n3)c12 | binding |  | 1 µM | 100 |
| Cc1noc([C@H]2C[C@@H](c3ccc(C(F)(F)F)cc3)CN(C(=O)N3CCS(=O)(=O)C3)C2)n1 | cell-free assay | competition with immobilised ligand | 1 µM | 100 |
| C[C@H]1CCN(c2nccc(-c3cnn4ncccc34)n2)C1 | binding |  | 1 µM | 93 |
| O=C(NCCCN1CCOCC1)c1ccc(Nc2nccc(-c3cc4ccccc4s3)n2)cc1 | binding | competition with immobilised ligand | 1 µM | 0 |
| CNC(=O)Nc1ccc2c(c1)[C@@]1(CC2)OC(=O)N(CC(=O)N(Cc2ccc(F)cc2)[C@@H](C)C(F)(F)F)C1=O | cell-free assay | competition with immobilised ligand | 1 µM | 77 |
| Cc1cnn2ncc(-c3ccnc(N(C)C)n3)c2c1 | binding |  | 1 µM | 100 |
| CCCCN(CCCC)C(=O)CN1C[C@H](c2cc(OC)c3c(c2)OCO3)[C@@H](C(=O)O)[C@@H]1CC(C)(C)CCC | cell-free assay | competition with immobilised ligand | 1 µM | 100 |
| C=CC(=O)N1CCC(C(=O)NCC(=O)N2CCN(c3nc(-c4cnc(N)nc4C(F)F)nc(N4CCOCC4)n3)CC2)CC1 | binding | competition with immobilised ligand | 1 µM | 97 |
| C[C@@H]1CN(c2cc(-c3n[nH]c4ccc(OC5(C)CC5)cc34)ncn2)C[C@H](C)O1 | cell-free assay | competition with immobilised ligand | 0.1 µM | 96 |
| CC1CCCN1c1nccc(-c2cnn3ncccc23)n1 (stereo not shown) | binding |  | 1 µM | 100 |
| CN([C@@H]1CCc2c(CC(=O)O)c3cc(S(C)(=O)=O)ccc3n2C1)S(=O)(=O)c1ccc(F)cc1 | cell-free assay | competition with immobilised ligand | 1 µM | 85 |
| N[C@@H]1CCN(c2nccc(-c3cnn4ncccc34)n2)C1 | binding |  | 1 µM | 100 |
| COc1ncc2cc3ccccc3nc2c1C#N | cell-free assay | competition with immobilised ligand | 5 µM | 100 |
| O=C(NCCCN1CCOCC1)c1ccc(Nc2ncc(Cl)c(-c3ccc(Cl)s3)n2)cc1 | binding | competition with immobilised ligand | 1 µM | 0.45 |
| CN(CCCC(F)(F)F)c1nccc(-c2cnn3ncccc23)n1 | binding |  | 1 µM | 100 |
